From ChEMBL document CHEMBL4680218, “Design and synthesis of tripeptidyl furylketones as selective inhibitors against the β5 subunit of human 20S proteasome” (Eur J Med Chem, 2020) come the findings set out here.

For test [1], the target named is T1, Proteasome Macropain subunit MB1 (Homo sapiens) (UniProt P28074).
T1 sequence (whole entry): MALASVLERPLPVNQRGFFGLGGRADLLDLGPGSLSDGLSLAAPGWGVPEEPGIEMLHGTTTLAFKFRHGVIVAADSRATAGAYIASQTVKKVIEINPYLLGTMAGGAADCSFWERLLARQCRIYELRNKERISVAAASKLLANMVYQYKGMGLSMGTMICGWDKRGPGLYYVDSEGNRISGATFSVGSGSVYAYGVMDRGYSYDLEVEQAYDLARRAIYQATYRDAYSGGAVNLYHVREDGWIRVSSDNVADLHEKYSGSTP
Briefly: Inhibition of chymotrypsin-like activity of human 20S proteasome beta5 subunit at 50 uM using Suc-LLVY-Glo as substrate incubated for 2 hrs followed by substrate addition and measured for 10 mins by bioluminescent assay relative to control. The following applies: time 130.0 min. The method, boiled down:
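Human constitutive 20S proteasome (1 µg/mL) was incubated with compound for 2 h at 25 °C in 10 mM HEPES pH 7.6 with 1% DMSO final. Suc-LLVY-Glo substrate was then added, and luminescence was read over 10 min. Inhibition rate was calculated against the uninhibited signal.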

Test [2] addresses T2, Proteasome Macropain subunit MB1 (Homo sapiens, UniProt P28074).
T2 sequence (P28074 whole entry): T1 sequence (whole entry)
Briefly: Inhibition of chymotrypsin-like activity of human 20S proteasome beta5 subunit using Suc-LLVY-Glo as substrate incubated for 2 hrs followed by substrate addition and measured for 10 mins by bioluminescent assay. In short, it runs like this: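 Human constitutive 20S proteasome (1 μg/mL) was combined with compound serially diluted in 10 mM HEPES pH 7.6, with final DMSO 1% (v/v). After 2 h at 25 °C, Suc-LLVY-Glo (CT-L), Z-LRR-Glo (T-L) or Z-nLPnLD-Glo (C-L) reagent was added. Luminescence was read over 10 min, and IC50 was taken from inhibition rates.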

The next test has as its system A-375. Briefly: Cytotoxicity against human A-375 cells assessed as reduction in cell viability after 72 hrs by Cell Titer-Glo assay. The settings on record: A-375, 72 h. It counts as functional, cell-based. In short, it runs like this: (§1)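 Cells were cultured in their respective media with 10% FBS, seeded from log phase at 1000 cells/well, and given compound after 18–24 h. After 72 h, an equal volume of CellTiter-Glo reagent was added and luminescence was read at 37 °C. IC50 came from dose-response curve fits; values are mean ± SD of three independent experiments, each in biological triplicate.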
In general terms: In ATP-based viability assays light output follows the ATP content of the culture.

The test system of the next test is BGC-823. Briefly: Cytotoxicity against human BGC-823 cells assessed as reduction in cell viability after 72 hrs by Cell Titer-Glo assay. It counts as functional, cell-based. The settings on record: BGC-823, 72 h. The method, boiled down:
as §1

The test system of another test is HeLa. Briefly: Cytotoxicity against human HeLa cells assessed as reduction in cell viability after 72 hrs by Cell Titer-Glo assay. The format is functional, cell-based. In short, it runs like this:
as §1

The subject of the next test is A549. Briefly: Cytotoxicity against human A549 cells assessed as reduction in cell viability after 72 hrs by Cell Titer-Glo assay. The format is functional, cell-based. The settings on record: A549, 72 h. In short, it runs like this: as §1
Test [3] can be described thus: Cytotoxicity against human PC3M1E8 cells assessed as reduction in cell viability after 72 hrs by Cell Titer-Glo assay. The format is functional, cell-based. The settings on record: PC3M1E8, 72 h. The method, boiled down:
as §1

The test system of test [4] is HCT-116. Briefly: Cytotoxicity against human HCT-116 cells assessed as reduction in cell viability after 72 hrs by Cell Titer-Glo assay. It counts as functional, cell-based. The settings on record: HCT-116, 72 h. In short, it runs like this:
as §1

The subject of another test is HEK293. Briefly: Cytotoxicity against human HEK293 cells assessed as reduction in cell viability after 72 hrs by Cell Titer-Glo assay. It counts as cell-based. The following applies: HEK293, 72 h. In short, it runs like this:
as §1

Another test relates to HT-29. Briefly: Cytotoxicity against human HT-29 cells assessed as reduction in cell viability after 72 hrs by Cell Titer-Glo assay. It counts as functional, cell-based. The settings on record: HT-29, 72 h. The method, boiled down: as §1
In test [5] the test system is HCT-116. Briefly: Cell cycle arrest in human HCT-116 cells assessed as accumulation at G1 phase at 1 uM after 24 hrs by propidium iodide staining based flow cytometric analysis (reference value: 29%). The format is functional.
For test [6], the system named is HCT-116. Briefly: Cell cycle arrest in human HCT-116 cells assessed as accumulation at S phase at 1 uM after 24 hrs by propidium iodide staining based flow cytometric analysis (reference value: 50%). It counts as functional.
In test [7] the test system is HCT-116. Briefly: Cell cycle arrest in human HCT-116 cells assessed as accumulation at G2/M phase at 1 uM after 24 hrs by propidium iodide staining based flow cytometric analysis (reference value: 21%). The format is functional.
The target in test [8] is T1, Proteasome Macropain subunit MB1 (Homo sapiens). Briefly: Reversible inhibition of human 20S proteasome beta5 subunit assessed as residual enzyme activity using Suc-LLVY-Glo as substrate preincubated for 2 hrs followed by compound washout and further incubated for 4 hrs followed by substrate addition and measured after 10 mins by bioluminescent assay relative to control. The method, boiled down: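 Human 20S proteasome (8 μg/mL) was pre-incubated with inhibitor for 2 h at 25 °C. Samples were then washed five times in assay buffer on 100 kDa cut-off centrifugal filters (14,000 g, 5 min each) and recovered. After a further 4 h at 25 °C, Suc-LLVY-Glo was added and luminescence was read after 10 min. Unwashed samples held an extra 4 h served as the standard.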

What is called inhibition is the percentage by which the read-out fell short of the control. Lower therefore signals a response near the control. As usually defined, the IC50 is the midpoint of a concentration-inhibition curve. In [1], `COC[C@H](NC(=O)[C@H](Cc1ccccc1)NC(=O)OCc1ccccc1)C(=O)N[C@@H](CC(C)C)C(=O)c1ccco1` gave an inhibition greater than 50%. In test [2], this compound gave an IC50 of 4.16 µM.
As for `COc1ccc(C[C@H](NC(=O)OC(C)(C)C)C(=O)N[C@@H](Cc2ccc(Cl)cc2)C(=O)N[C@@H](CC(C)C)C(=O)c2ccco2)cc1`, in [1], the inhibition was greater than 50%. Besides, the IC50 in [2] was 50 µM.
In turn, `CC(C)C[C@H](NC(=O)[C@H](C)NC(=O)[C@H](Cc1ccccc1)NC(=O)OC(C)(C)C)C(=O)c1ccco1` had an inhibition in [1] greater than 50%. Further, the IC50 in test [2] is 45.6 µM.
On the same counts, the results for `Cc1ccc(S(=O)(=O)N[C@@H](CC(=O)NCCC(C)C)C(=O)N[C@@H](C)C(=O)N[C@@H](CC(C)C)C(=O)c2ccco2)cc1` are greater than 50% and 6.3 µM.
Take `CC(C)C[C@H](NC(=O)[C@H](Cc1ccc(Cl)cc1)NC(=O)[C@H](Cc1ccccc1)NC(=O)OCc1ccccc1)C(=O)c1ccco1`: the inhibition in test [1] is greater than 50%. In addition, the 50% inhibitory concentration (IC50) in [2] was greater than 50 µM.
For `COC[C@H](NC(=O)[C@H](Cc1ccc(OC)cc1)NC(=O)OC(C)(C)C)C(=O)N[C@@H](CC(C)C)C(=O)c1ccco1`, the inhibition in [1] is greater than 50%. The compound further registered a half-maximal inhibitory concentration (IC50) in test [2] of 5.86 µM.
The compound `CC(C)C[C@H](NC(=O)[C@H](Cc1ccc(O)cc1)NC(=O)[C@H](Cc1ccc(O)cc1)NC(=O)c1ccc(CO)cc1)C(=O)c1ccco1` showed an inhibition in test [1] greater than 50%. For the same compound, in [2], inhibition was half-maximal at 4.56 µM (IC50).
For the compound `COc1ccc(C[C@H](NC(=O)[C@H](Cc2ccccc2)NC(=O)c2ccccc2OC)C(=O)N[C@@H](CC(C)C)C(=O)c2ccco2)cc1`, the inhibition in test [1] was greater than 50%. For the same compound, the IC50 in test [2] is greater than 50 µM.
On the same counts, the results for `COC[C@H](NC(=O)[C@H](CC(=O)NCCC(C)C)NS(=O)(=O)c1ccc(C)cc1)C(=O)N[C@@H](CC(C)C)C(=O)c1ccco1` are greater than 50% and greater than 50 µM.
Compound `COc1ccc(C[C@H](NS(=O)(=O)c2ccc(C)cc2)C(=O)N[C@@H](Cc2ccc(O)cc2)C(=O)N[C@@H](CC(C)C)C(=O)c2ccco2)cc1` yielded an inhibition in test [1] greater than 50%. In addition, the concentration for half-maximal inhibition (IC50) in test [2] is 0.54 µM; in the test on A-375 it was 3.87 µM; in the test with BGC-823, 8.37 µM; in the test with HeLa, 6.35 µM; in the test on A549 it was 13.1 µM; in test [3], 4.98 µM. The IC50 in the test with HCT-116 [4] is 3.52 µM; in the test on HEK293, greater than 50 µM; with HT-29 it was 5.4 µM. Besides, the values for the Activity in the test with HCT-116 [5], with HCT-116 [6] and with HCT-116 [7] were 24%, 25% and 51%, respectively.
Consider `COc1ccc(C[C@H](NC(=O)[C@H](Cc2ccccc2)NC(=O)c2ccccc2C)C(=O)N[C@@H](CC(C)C)C(=O)c2ccco2)cc1`, for which the inhibition in test [1] is greater than 50%. Half-maximal inhibition in test [2] (IC50) was put at 3.19 µM.
For `CC(C)C[C@H](NC(=O)[C@H](Cc1ccccc1)NC(=O)c1cnccn1)B(O)O`, the Activity in test [8] turned out to be 80%.
Turning to `COc1ccc(C[C@H](NC(=O)[C@H](Cc2ccccc2)NC(=O)c2ccccc2[N+](=O)[O-])C(=O)N[C@@H](CC(C)C)C(=O)c2ccco2)cc1`, the inhibition in test [1] was greater than 50%. In addition, the IC50 in [2] came to 7.26 µM.
For `Cc1ccc(S(=O)(=O)N[C@@H](CC(=O)NCC(C)C)C(=O)N[C@@H](C)C(=O)N[C@@H](CC(C)C)C(=O)c2ccco2)cc1`, the inhibition in test [1] is greater than 50%. For the same compound, inhibition in test [2] was half-maximal at 3.12 µM (IC50).
In turn, `COC[C@H](NC(=O)[C@H](Cc1ccccc1)NC(=O)OC(C)(C)C)C(=O)N[C@@H](CC(C)C)C(=O)c1ccco1` had an inhibition in test [1] greater than 50%. For the same compound, 14.3 µM corresponded to half-maximal inhibition in test [2] (IC50).
The corresponding values for `CC(C)C[C@H](NC(=O)[C@H](C)NC(=O)[C@H](Cc1ccccc1)NC(=O)OCc1ccccc1)C(=O)c1ccco1` are greater than 50% and greater than 50 µM.
Regarding `COc1ccc(C[C@H](NC(=O)c2cnccn2)C(=O)N[C@@H](Cc2ccc(O)cc2)C(=O)N[C@@H](CC(C)C)C(=O)c2ccco2)cc1`, the inhibition in test [1] was greater than 50%. The IC50 in test [2] came to 8.25 µM.
In the case of `COc1ccc(C[C@H](NC(=O)OC(C)(C)C)C(=O)N[C@@H](C)C(=O)N[C@@H](CC(C)C)C(=O)c2ccco2)cc1`, the inhibition in [1] was greater than 50%. In [2], this compound came in with a 50% inhibitory concentration (IC50) of 12 µM.
On the same counts, the results for `CC(C)C[C@H](NC(=O)[C@H](Cc1ccc(O)cc1)NC(=O)[C@H](Cc1ccc(Cl)cc1)NC(=O)OC(C)(C)C)C(=O)c1ccco1` are greater than 50% and 7.26 µM.
The corresponding values for `COc1ccc(C[C@H](NC(=O)[C@H](Cc2ccccc2)NC(=O)c2cnccn2)C(=O)N[C@@H](CC(C)C)C(=O)c2ccco2)cc1` are greater than 50% and greater than 50 µM.
On the same counts, the results for `CC(=O)N[C@@H](Cc1ccccc1)C(=O)N[C@@H](Cc1ccc(O)cc1)C(=O)N[C@@H](CC(C)C)C(=O)c1ccco1` are greater than 50% and 13.9 µM.
For the compound `COc1ccc(C[C@H](NC(=O)[C@H](Cc2ccccc2)NC(=O)c2ccccc2Br)C(=O)N[C@@H](CC(C)C)C(=O)c2ccco2)cc1`, the inhibition in [1] was greater than 50%. The IC50 in [2] was greater than 50 µM.
The corresponding values for `Cc1ccc(S(=O)(=O)N[C@@H](CC(=O)NCC(C)(C)C)C(=O)N[C@@H](C)C(=O)N[C@@H](CC(C)C)C(=O)c2ccco2)cc1` are greater than 50% and 5.63 µM.
The corresponding values for `Cc1ccc(S(=O)(=O)N[C@@H](Cc2ccccc2)C(=O)N[C@@H](Cc2ccc(O)cc2)C(=O)N[C@@H](CC(C)C)C(=O)c2ccco2)cc1` are greater than 50% and 2.33 µM.
The compound `COC[C@H](NC(=O)[C@H](CC(=O)NCC(C)C)NS(=O)(=O)c1ccc(C)cc1)C(=O)N[C@@H](CC(C)C)C(=O)c1ccco1` gave an inhibition in test [1] greater than 50%. The concentration for half-maximal inhibition (IC50) in test [2] came to 0.68 µM; with A-375, 2.61 µM; in the test on BGC-823 it was 3.96 µM; in the test on HeLa it was 2.47 µM; with A549, 17.6 µM; in [3] it was 3.73 µM. Besides, the IC50 is 1.67 µM in the test with HCT-116 [4], greater than 50 µM in the test on HEK293 and 4.85 µM in the test on HT-29. The Activity in the test on HCT-116 [5] was 27%; in the test with HCT-116 [6] it was 30%; in the test on HCT-116 [7] it was 43%.
